Shown are actives, neighbours in structure and some others; about 2.3% of the full set was active somewhere.
TRPC4 block – TRPC4 (mouse) channel inhibition. Q9QUQ5. HEK293 TRPC4beta/mu-opioid, DAMGO-evoked Fluo4 calcium flux; stronger effect = lower value. B-score at 10 µM. 0.39% of 300,000 active. AID 2247;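 active = B-score over 3 SD under the library average, no early fluorescence shift, positive overall ratio signal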
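test system = HEK293 cells with stable TRPC4beta plus mu-opioid receptor expression | detection = Fluo4 Ca2+ flux fluorescence | read-out = integrated fluorescence ratio relative to baseline, converted to per-well B score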
TRPC4 agonist – activators of mouse TRPC4 channel. HEK293 TRPC4beta/mu-opioid, Fluo4 calcium fluorescence; stronger effect = higher value. AID 2237. Q9QUQ5. B-score at 10 µM. 0.49% of 310,000 active;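 active = B-score above 5 SD of library B-scores, and initial fluorescence ratio not above library mean plus 5 SD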;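 note: positive B-score marks a calcium rise read as TRPC4 activation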
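Assay system: HEK293 stable line with TRPC4beta plus mu-opioid receptor. Times: dye 45 min RT, read 110 s. Measured by: kinetic Fluo4 calcium fluorescence. Measure: B score of integrated ratio. Controls: assay buffer as low control, maximal DAMGO as high control.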
TRPC6 act – activates the mouse TRPC6 cation channel; HEK293-TRPC6 membrane potential dye fluorescence; stronger effect = higher value; B-score at 10 µM; 0.13% of 310,000 active; AID 2550;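 active = B-score of the integrated fluorescence ratio above library mean plus 3 SD, and starting fluorescence ratio within library mean plus 5 SD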;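 note: higher score means more depolarization so channel activation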
TRPC4 PAM – TRPC4 (mouse) allosteric potentiation; Q9QUQ5; HEK293 TRPC4beta/mu-opioid, DAMGO EC20, Fluo-4 Ca2+ flux; stronger effect = higher value; B-score at 10 µM; 0.42% of 310,000 active;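 active = B-score of calcium response area above 5 SD of library B-scores, with initial fluorescence ratio within 5 SD of library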;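 note: B-score of integrated fluorescence ratio over time as area under calcium response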
TRPC6 inh – mouse TRPC6 channel inhibition; Q61143; HEK293-TRPC6, membrane potential dye, ACh-evoked depolarization; stronger effect = lower value; B-score at 10 µM; 1.1% of 310,000 active;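 active = B-score under library mean minus 3 SD, initial fluorescence not abnormally high, positive integrated signal ratio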;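 note: B-score derived from integrated fluorescence ratio over the kinetic read; more negative B-score means stronger inhibition of depolarization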
Numbers without * were called inactive; i = inactive.

SMILES	TRPC4 block	TRPC4 agonist	TRPC6 act	TRPC4 PAM	TRPC6 inh
COc1ccc(OC)c(C2=NOC(C(=O)Nc3cc(C)on3)C2)c1 (stereo not given)	i	i	i	i	i
CCC(C)[C@@H](N)C(=O)N/N=C/c1ccc2ncccc2c1 (stereo not given in full)	i	i	i	i	i
Cc1noc(C)c1CCC(=O)NC1CCCN(Cc2ccc(CC(C)C)cc2)C1 (stereo not given)	i	101*	i	i	i
CCOC(=O)c1c(NC(=O)CSc2nnc(C)c(=O)[nH]2)sc2c1CCCC2	i	i	i	i	i
O=C(NC(=S)Nn1cnnc1)c1cccc(Br)c1	i	i	i	i	i
COc1ccccc1CCNC(C)CCc1ccc(O)cc1 (stereo not given)	i	i	i	i	i
COc1ccc(Cl)cc1C(=O)Nc1cccc(-c2ccc3nncn3n2)c1	i	i	i	i	i
Cc1cc(C)c(NC2=NCC(=O)N2C2CCCCC2)c(C)c1	i	i	i	i	i
CCC(=O)N1CCc2cc(S(=O)(=O)NC(C(=O)N3CCN(c4ccc(F)cc4)CC3)C(C)C)ccc21 (stereo not given)	i	i	i	i	i
COc1ccccc1N1CCN(C2CCCN(S(=O)(=O)c3ccccc3)C2)CC1 (stereo not given)	-6*	i	i	i	i
COc1cccc(/C=C2\SC(=S)N(NS(=O)(=O)c3ccc(C)cc3)C2=O)c1OC	-6*	i	i	i	i
O=C(NC(=S)NNC(=O)c1cccs1)c1ccco1	i	i	i	i	i
O=S(=O)(NC1CCCCC1N1CCN(c2ccccc2F)CC1)c1ccc(Cl)cc1 (stereo not given)	i	i	i	12*	i
Cc1cc(Cl)c(Cl)cc1S(=O)(=O)NCCCn1ccnc1	i	i	i	11*	i
CC(C)c1ccc(-n2c(-c3ccccc3)c[n+]3c2CCc2ccccc2-3)cc1	i	i	i	i	i
O=C(CN1CCN(c2ncc(C(F)(F)F)cc2Cl)CC1)N1CCN(c2ncc(C(F)(F)F)cc2Cl)CC1	i	93*	i	i	i
COc1ccc(C(CNC(=O)c2cccc(Br)c2)N2CCCC2)cc1 (stereo not given)	i	89*	i	i	i
CCOc1c(Cl)cc(CNCC(C)C)cc1Cl	i	i	i	i	i
Cc1cccc(-n2ccnc2CN2CCC(CO)(Cc3ccccc3)CC2)c1	-7*	i	i	i	i
Cc1nc(N)nc(N)c1/C=C/C(C)(C)c1ccc(Cl)cc1	i	i	i	i	i
Cc1cc(/C=N/n2c(COc3ccccc3C)nc3ccccc3c2=O)c(O)c([N+](=O)[O-])c1	i	i	i	i	i
CC(C)OCCCNC(=O)c1cc(-c2cccnc2)nc2ccccc12	i	i	i	i	i
CCN(CC)CCNC(=O)Cn1nc(Cc2ccccc2)c2ccccc2c1=O	i	i	i	i	i
COc1ccccc1CNC(=O)COc1cc2c(c3oc(=O)cc(C)c13)CCC(C)(C)O2	i	i	i	i	i
CCCCOc1ccc(C(=O)NNC(=S)NC(=O)CC)cc1	i	73*	i	i	i
SMILES	TRPC4 block	TRPC4 agonist	TRPC6 act	TRPC4 PAM	TRPC6 inh
Cc1nn(-c2nc3ccccc3n2Cc2ccccc2)c2c1C(=O)CC(C)(C)C2	-6*	i	i	i	i
Fc1ccc(-c2nn(-c3ccccc3)cc2CNCc2ccccc2)cc1	i	96*	i	i	i
CC(=O)O[C@H]1CC[C@@]2(C)C(CCC3C2CC[C@]2(C)OC(=O)CCC32)C1 (stereo not given in full)	i	i	i	10*	i
CCCn1nnnc1NC(=O)c1ccc(C)cc1Cl	i	i	i	i	i
O=[N+]([O-])c1ccc(/C=N/Nc2nc(N3CCCCCC3)nc(N3CCCCCC3)n2)o1	i	i	i	32*	i
C=CCSc1nsc(NC(=O)Nc2ccc(F)cc2)n1	i	i	i	11*	i
Cc1nn(-c2ccccn2)c2nc(-c3cccs3)cc(C(=O)N3CCOCC3)c12	i	i	i	12*	i
Cc1ccc(C(=O)N=c2sccn2C)o1	i	i	i	i	i
CC(Sc1nnc(-c2cccs2)n1N)C(=O)NCC1CCCO1 (stereo not given)	i	i	i	i	i
O=c1c2ccc(Cl)cc2nc(-c2cccc(C(F)(F)F)c2)n1O	i	51*	i	i	i
O=C(NCc1ccco1)c1ccc2nc3sc4c(c3c(=O)n2c1)CCCC4	-6*	i	i	i	i
Cn1cnc([N+](=O)[O-])c1Sc1ccc(Br)cc1	i	i	i	i	i
COc1ccc(N2CCN(S(=O)(=O)CCNC(=O)COc3ccc(Cl)cc3)CC2)cc1	i	i	i	i	i
CCOC(=O)C1=C(C)N(C)C(C)=C(C(=O)OCC)C1c1ccsc1	i	i	i	i	i
COc1ccc(C(=O)NC(=S)NNC(=O)c2ccc(C)cc2)cc1	i	189*	i	i	i
CN1CCN(c2ccc(S(=O)(=O)N3CCCCC3)cc2NC(=O)COc2cccc(Cl)c2)CC1	i	i	i	13*	i
CCC(C(=O)NC(C)(C)C)N(C(=O)Cn1nnc(-c2cccs2)n1)c1cnc2ccccc2c1 (stereo not given)	i	i	i	i	i
CCC1CCCCN1C(=O)NC(=O)c1ccccc1 (stereo not given)	i	i	i	i	i
Cc1ccc(-c2c[n+](CC(=O)Nc3nc(-c4ccc(F)cc4)cs3)c3n2CCC3)cc1	-6*	i	i	i	i
Cc1ccc(-c2c[n+](Cc3ccc(Cl)c(Cl)c3)c3n2CCC3)cc1	-8*	i	i	i	i
COc1cccc(C(=O)NCCCN2CCN(CCCNC(=O)c3cccc(OC)c3)CC2)c1	i	i	i	12*	i
Cc1ccc(C)n1-c1nnc(N2CCC(C(=O)NCCCN3CC(C)CC(C)C3)CC2)s1 (stereo not given)	i	88*	i	i	i
